Assay outcomes from PubChem BioAssay.
M1 ag: agonists of M1 muscarinic receptor | CHO-M1 cells, Fluo-4 calcium fluorescence, agonist mode; hits give high values | B-score at 10 µM | 64,000 compounds, 3% hits | AID 626;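 active = fluorescence rise, raw or as B-score row- and column-corrected plate score, outside the 99.7% band of its plate's samples, either direction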
M1 antag: blocks the rat M1 muscarinic receptor response to acetylcholine. 64,000 compounds, 3.4% hits. CHO-M1 cells, Fluo-4 calcium, ACh EC80 antagonist mode; hits give low values. B-score at 10 µM;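 active = calcium fluorescence response, raw or row-and-column corrected B-score, differing from the plate sample mean either way at a set confidence level, mostly lower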
Target sequence (P08482 whole entry, looked up): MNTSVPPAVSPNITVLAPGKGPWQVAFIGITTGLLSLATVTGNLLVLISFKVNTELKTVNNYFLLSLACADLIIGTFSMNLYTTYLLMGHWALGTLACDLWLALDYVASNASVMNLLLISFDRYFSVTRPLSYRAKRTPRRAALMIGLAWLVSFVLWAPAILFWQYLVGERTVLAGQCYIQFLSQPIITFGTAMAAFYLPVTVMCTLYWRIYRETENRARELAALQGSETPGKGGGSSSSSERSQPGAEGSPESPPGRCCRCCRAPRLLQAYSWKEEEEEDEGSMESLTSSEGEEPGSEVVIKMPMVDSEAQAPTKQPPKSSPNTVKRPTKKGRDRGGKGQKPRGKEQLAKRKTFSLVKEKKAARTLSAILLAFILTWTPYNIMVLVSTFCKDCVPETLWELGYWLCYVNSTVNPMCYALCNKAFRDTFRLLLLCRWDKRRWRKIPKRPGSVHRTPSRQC
SF-1 act: SF-1 (human) activation | Q13285 | activation, % at 10 µM | AID 522 | 65,000 compounds, 1.9% hits | CHO-K1 Gal4-SF-1 LBD luciferase reporter; % increase over DMSO SF-1-specific signal;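 active = activation above the mean activation of all tested compounds plus 3 SD, cut at about 50% in these data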
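Material: Transient Gal4-SF-1 LBD reporter, CHO-K1 | Input: 4,000 cells/well | Dosing: One dose, 10 µM compound, 1% DMSO | Incubation: 20 h compound treatment, 37 °C | Detection: SteadyLite luciferase luminescence | Evaluation: Percent activation relative to DMSO median and mock-transfected background | Benchmarks: DMSO-treated SF-1-transfected cells as negative, DMSO-treated mock-transfected cells lacking SF-1 as background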
HePTP inhibitor: human HePTP phosphatase inhibition; AID 521; recombinant HePTP phosphatase activity, OD absorbance; 110,000 compounds, 0.64% hits; inhibition, % at 20 µM; in the data active = inhibition above about 50%
RORa activator: RORA (human) activation. activation, % at 10 µM. 65,000 compounds, 1.5% hits. AID 560. CHO-K1 Gal4-RORA LBD luciferase reporter, luminescence; percent increase over mock-subtracted basal signal. P35398;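 active = activation above the mean of all tested compounds plus 3 SD, cut at about 49% in these data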
D1 mod: D1 dopamine receptor (human) allosteric modulation; AID 641; HEK293 D1, CRE-luciferase, dopamine EC30 potentiation; actives deviate in either direction; B-score at 10 µM; 58,000 compounds, 5.9% hits;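 active = luminescence count or its row- and column-corrected plate score outside the 99.7% band of the plate's sample wells, on either side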
M1 antag conf: confirmation of rat M1 muscarinic receptor antagonists; shares compounds with M1 antag; CHO-M1 cells, Fluo-4 calcium, ACh EC80 antagonism; hits give low values; calcium response (max-min fluorescence) at 10 µM; 1,700 compounds, 43% hits; AID 677;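 active = calcium response below the same-plate mean of wells given acetylcholine alone at its 80%-effect dose, minus 3 SD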
mGluR4 antag: mGluR4 (human) activity, M1 antagonist secondary assay. 1,700 compounds, 0.9% hits. AID 678. fluorescence response (max-min) at 10 µM. shares compounds with M1 antag. CHO-mGluR4 calcium flux, Fluo-4 fluorescence, glutamate EC80; hits give low values;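 active = fluorescence response below the plate's average for near-maximal glutamate wells, less 3 SD of those wells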;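 note: raw unnormalized fluorescence span taken in the window right after glutamate addition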
Hits are given with their value; . = inactive; / = no result given. This is a sample that favours compounds with a hit; in the whole collection about 8.2% have one here.

SMILES | M1 ag | M1 antag | SF-1 act | HePTP inhibitor | RORa activator | D1 mod | M1 antag conf | mGluR4 antag
COCCOC(=O)C1=C(C)NC(=O)NC1c1c(OC)ncnc1OC (stereo not drawn) | . | . | . | . | . | . | / | /
Cc1onc(-c2ccccc2)c1C(=O)OCC(=O)Nc1ccc2c(c1)OCO2 | . | . | . | . | . | . | / | /
COc1ccc(Cl)cc1C(=O)NCC(c1ccco1)N1CCCC1 (stereo not drawn) | . | -4.64 | . | . | . | . | 390 | .
COc1ccc(CNC(=O)CS(=O)Cc2nc(-c3ccccc3C)oc2C)cc1 (stereo not drawn) | . | . | . | . | . | . | / | /
c1ccc(Cn2nnnc2C(c2ccccc2)N2CCN(c3nc4ccccc4s3)CC2)cc1 (stereo not drawn) | . | -2.1 | . | . | . | / | . | .
COCCn1c(Sc2nc(C)cs2)nc2c1c(=O)[nH]c(=O)n2C | . | -4.14 | . | . | . | / | . | .
CC1CC(C)CN(C(=O)Nc2ccccc2)C1 (stereo not drawn) | / | / | / | . | / | / | / | /
Cc1ccc(C(=O)C2CCN(CC(=O)NC3CCCCC3)CC2)cc1 | . | -4.63 | . | . | . | . | 545 | .
CCC(Sc1ncnc2c1nnn2-c1ccc(F)cc1)C(=O)OC (stereo not drawn) | . | -2.8 | . | . | . | . | . | .
CC(C)Cn1c(SCC(=O)N2CCN(S(=O)(=O)c3ccccc3)CC2)nc2ccccc21 | . | -2.59 | . | . | . | . | 348 | .
Cc1cc2c(cn1)/C(=C\C=C\N(C)C)c1ccccc1-2 | / | / | / | . | / | / | / | /
CCOC(=O)CSc1nnc(CNC(=O)c2ccc(S(=O)(=O)N3CCCC3)cc2)n1C | . | -1.2 | . | . | . | . | . | .
CCOC(=O)N1CCN(C(=O)CN(c2ccccc2OC)S(=O)(=O)c2ccc(C)cc2)CC1 | . | -2.6 | . | . | . | . | . | .
Cc1ccc(N(C=NC#N)CC(=O)N2CCN(c3ccccc3)CC2)cc1 | . | -3.4 | . | . | . | . | . | .
CCCOc1ccc(-c2nnc(NC(=O)Nc3ccc(Cl)cc3)s2)cc1 | / | / | / | . | / | / | / | /
CCOC(=O)c1[nH]c2ccc(OC)cc2c1NS(=O)(=O)c1ccc(OC)cc1OC | / | / | . | . | . | . | / | /
C=CCn1c(NCc2ccc(N(C)C)cc2)nc2ccccc21 | . | -2.3 | . | . | . | . | . | .
O=C(Cn1cc(/C=N/O)c2ccccc21)N1CCOCC1 | . | -2.2 | . | . | . | . | . | .
c1cc2c3c(cccc3c1)-c1nc3nonc3nc1-2 | / | / | / | . | / | / | / | /
Cc1ccc(S(=O)(=O)NCc2ccc(C(=O)N(C)CCC#N)cc2)cc1 | . | . | . | . | . | . | / | /
CCOC(=O)C1CCN(C(=O)COc2ccc(Cl)cc2Cl)CC1 | . | . | . | . | . | . | / | /
COc1ccc2cc3cc(C(=O)NCCN4CCN(Cc5ccccc5)CC4)oc3nc2c1 | . | -2.2 | . | . | . | . | 486 | .
O=C(CSc1ncnc2sc3c(c12)CCCCC3)NCc1ccco1 | . | . | . | . | . | . | / | /
Cc1ccc(NC2=CC(c3ccc4c(c3)OCO4)N(c3ccc(C)cc3)C2=O)cc1 (stereo not drawn) | / | / | / | . | / | / | / | /
Cc1cccn2c(=O)c3cc(C(=O)NCc4ccccc4)c(=N)n(CCCN4CCOCC4)c3nc12 | . | -3.3 | . | . | . | . | 337 | .
SMILES | M1 ag | M1 antag | SF-1 act | HePTP inhibitor | RORa activator | D1 mod | M1 antag conf | mGluR4 antag
COc1ccc(N2C(=O)CC(N3CCN(C4CCc5ccccc5C4)CC3)C2=O)cc1 (stereo not drawn) | . | -2.25 | . | . | . | . | . | .
COCCn1c(=N)c(C(=O)NCCc2ccccc2)cc2c(=O)n3cccc(C)c3nc21 | . | -4.7 | . | . | . | . | 194 | .
COc1ccccc1C(c1nnnn1C1CCCC1)N1CCN2CCCC2C1 (stereo not drawn) | . | -3.77 | . | . | . | / | 473 | .
CCc1nnc(NC(=O)CSc2nnc(-c3cc4ccccc4cc3O)n2CC)s1 | . | . | . | . | . | . | / | /
CC(=O)c1ccc(NC(=S)NC(NC(=O)c2ccccc2Br)C(Cl)(Cl)Cl)cc1 (stereo not drawn) | / | / | / | . | / | / | / | /
Cc1cc(=O)n(C)c(=O)n1CCCCCN1CCCC1 | . | -1.63 | . | . | . | . | . | .
CCCc1nc2c(sc3nc4c(cc32)COC(C)(C)C4)c(=O)n1Cc1ccco1 | . | . | . | . | . | . | / | /
CCN(CC)Cc1cc2ccccc2c2c1COC2 | . | -2.32 | . | . | . | . | 473 | .
O=S(=O)(c1ccc(Oc2ccccc2)cc1)N1CCOCC1 | . | . | . | . | . | . | / | /
CCN(CC)CCCNC(=O)C1c2ccccc2Oc2ccccc21 | . | -6.8 | . | . | . | . | 192 | .
N=c1c2c(-c3ccccc3)c(-c3ccccc3)n(Cc3ccco3)c2ncn1CCN1CCOCC1 | . | -7.2 | . | . | . | . | 360 | .
CCCSc1nnc2c(n1)OC(c1cccn1C)N(C(C)=O)c1ccccc1-2 (stereo not drawn) | . | -10 | . | . | . | . | 23 | .
Cc1cc(C(=O)Nc2ccc3c(c2)OCCO3)c(C)o1 | . | . | . | . | . | . | / | /
CNS(=O)(=O)c1cccc(C(=O)OCC(=O)c2cc(C)n(-c3ccc4c(c3)OCO4)c2C)c1 | . | -2.28 | . | . | . | . | . | 164
CCOC(=O)Cn1cc(C(=O)c2ccco2)c2ccccc21 | . | . | . | . | . | . | / | /
CC1=C(C)C(=O)N(c2ccc(C(=O)O)cc2)C1=O | . | . | . | . | . | . | / | /
CCCCNC(=O)NC(C(=O)OC)C12CC3CC(CC(C3)C1)C2 (stereo not drawn) | / | / | / | . | / | / | / | /
O=C(Nc1ccccc1F)c1cnccn1 | / | / | / | . | / | / | / | /
CCN(CC)CCOC(=O)C12CC3CC(CC(C3)C1)C2 | . | -16 | . | . | . | . | 173 | .
O=C(NC1=NCCS1)c1cc(-c2ccccc2)nn1-c1ccccc1 | . | . | . | . | . | / | / | /
N#CCCn1c(SCC(=O)N2CCN(S(=O)(=O)c3ccccc3)CC2)nc2ccccc21 | . | -10.4 | . | . | . | . | 199 | .
CC1CCCCN1CCNC(=O)CC1Oc2ccccc2NC1=O (stereo not drawn) | . | . | . | . | . | . | / | /
CCN1CCN(CCCNC(=O)c2cc3cc4ccc(OC)cc4nc3o2)CC1 | . | -3.9 | . | . | . | . | . | .
Clc1cccc(-c2nnc(-c3ccccc3)o2)c1 | . | -1.7 | . | / | . | / | . | .
Cc1cc(=O)n2nc(N3CCCC(C(=O)N4CCc5ccccc54)C3)sc2n1 (stereo not drawn) | . | -12 | . | . | . | . | 33 | .
COc1ccc(Oc2cn[nH]c2-c2ccc(O)cc2O)cc1 | . | . | . | . | . | / | / | /
CCN1CCc2nc(SCC(=O)Nc3ccc(OC)cc3)c(C#N)cc2C1 | . | -0.73 | . | . | . | / | . | .
Cc1sc2ncnc(SCC(=O)N3CCCC3=O)c2c1C | . | -4.34 | . | . | . | . | . | .
C=CCn1c(SCc2nc3ccccc3[nH]2)nnc1-c1ccncc1 | . | -16.1 | . | . | . | . | . | .
